# ASAP1 inh – ASAP1 ArfGAP inhibition; hit rate 0.19% among 360,000; Q9ULH1; ASAP1-stimulated ARF1 GTP hydrolysis, GDP FP detection; inhibition, % at 16.5 µM; in the data active = inhibition above about 25%;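 note: 0% = vehicle with enzyme and substrate and 100% = no enzyme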
# IMP-1 inhibitor – inhibitors of Pseudomonas aeruginosa IMP-1 metallo-beta-lactamase | purified IMP-1, nitrocefin hydrolysis, epi-absorbance fluorescence | hit rate 0.45% among 290,000 | inhibition, % at 5.6 µM;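 active = inhibition above the mean plus 3 SD of all compounds in the same screening run, cut at about 4.5% in these data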;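 note: 0% = IMP-1 with DMSO and 100% = DMSO wells lacking enzyme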
#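 System: purified recombinant IMP-1 beta-lactamase. Medium: Zinc- and detergent-supplemented HEPES buffer, pH 7.1. Compound: one 5.6 µM dose […]. Schedule: 15 min preincubation plus 25 min reaction at 25 °C. Technique: Epi-absorbance fluorescence, 480 nm excitation, 530 nm emission.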
# PHOSPHO1 block – blocks human PHOSPHO1 phosphatase activity. Q8TCT1. recombinant PHOSPHO1, absorbance phosphatase assay. inhibition, % at 13.3 µM. hit rate 1.1% among 290,000. AID 1565; in the data active = inhibition above about 60%
# Target sequence (Q8TCT1 whole entry, looked up): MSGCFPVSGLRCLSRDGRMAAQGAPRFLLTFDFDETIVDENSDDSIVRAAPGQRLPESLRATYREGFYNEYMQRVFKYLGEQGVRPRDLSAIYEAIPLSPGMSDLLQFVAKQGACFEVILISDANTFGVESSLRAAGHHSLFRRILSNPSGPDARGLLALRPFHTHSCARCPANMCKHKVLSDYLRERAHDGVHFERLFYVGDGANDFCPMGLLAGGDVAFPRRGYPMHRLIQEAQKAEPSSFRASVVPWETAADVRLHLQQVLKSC
# Calb FLC – C. albicans growth modulation with fluconazole. hit rate 0.57% among 300,000. AID 1979. growth inhibition, % (no concentration beside the values). C. albicans CaCi-2 + fluconazole, Alamar Blue growth, 48 h;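 active = growth inhibition above about 58% in most replicates, limit read from the data, passing the limit was not always enough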;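 note: all wells also contain fluconazole at 8 µg/ml as a sub-toxic cotreatment; 0% = median of DMSO wells and 100% = median of geldanamycin control wells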
# ARFGAP1 inh – inhibitors of rat ARFGAP1. Q62848. Arfgap1-stimulated ARF1 GTP hydrolysis, GDP FP detection. inhibition, % at 16.5 µM. hit rate 0.26% among 360,000. AID 651572;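 active = inhibition above a per-plate limit, mean inhibition of low control wells plus 3 SD, cut at about 25% in these data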;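 note: 0% = DMSO wells with enzyme and 100% = wells lacking Arfgap1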
#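 Assay system: purified rat His6-Arfgap1 residues 1-136 (GAP domain); Reagent: human Δ17 ARF1 bound to GTP; Dosing: 16.5 µM single point, 1.26% DMSO; Times: GTP hydrolysis reaction 2 h at 25 °C; Signal: FP, GDP Alexa 633 tracer displaced from anti-GDP antibody, 620/688 nm; Measure: % inhibition from polarization.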
# VIM-2 inh – blocks Pseudomonas aeruginosa VIM-2 metallo-beta-lactamase; hit rate 0.89% among 290,000; purified VIM-2, nitrocefin hydrolysis, epi-absorbance fluorescence; inhibition, % at 5.6 µM;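 active = inhibition above the mean of all tested compounds plus 3 SD, cutoff set per screening run, cut at about 7.5% in these data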;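 note: red hydrolysis product quenches plate fluorescence so inhibitors raise well fluorescence; 0% = enzyme with DMSO and 100% = DMSO without enzyme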
# ARFGAP1 inh conf – confirmation of rat ARFGAP1 inhibitors | shares compounds with ARFGAP1 inh | ARFGAP1-stimulated ARF1 GTP hydrolysis, GDP tracer FP | inhibition, % at 16.5 µM | hit rate 30% among 890 | AID 651608;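 active = average inhibition over triplicates above the hit cutoff set in the earlier primary screen, cut at about 25% in these data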;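 note: 0% = Arfgap1 plus ARF1-GTP with DMSO and 100% = wells lacking Arfgap1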
# Target sequence (Q62848 whole entry, looked up): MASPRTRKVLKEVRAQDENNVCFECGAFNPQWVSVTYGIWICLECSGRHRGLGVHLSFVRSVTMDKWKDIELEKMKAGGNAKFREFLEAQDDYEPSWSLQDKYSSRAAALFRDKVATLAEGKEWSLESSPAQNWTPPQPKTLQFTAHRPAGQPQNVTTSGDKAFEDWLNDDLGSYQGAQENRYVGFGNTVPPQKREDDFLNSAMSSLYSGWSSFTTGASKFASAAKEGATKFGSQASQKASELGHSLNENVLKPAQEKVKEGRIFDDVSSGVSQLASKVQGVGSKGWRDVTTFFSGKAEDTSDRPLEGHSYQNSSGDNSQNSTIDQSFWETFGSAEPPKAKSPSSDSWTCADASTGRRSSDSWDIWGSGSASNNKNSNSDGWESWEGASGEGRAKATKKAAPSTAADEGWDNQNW
# * = called active by the depositor; · = no result given. Only some compounds are listed: those with a hit (about 2.6% of all), similar ones and a draw of the others.
SMILES,ASAP1 inh,IMP-1 inhibitor,PHOSPHO1 block,Calb FLC,ARFGAP1 inh,VIM-2 inh,ARFGAP1 inh conf
O=C(NC1CCCC1)C1C(c2ccc(C(F)(F)F)cc2)=Nc2ccccc2N1C(=O)c1cccc2ccccc12 (configuration not stated),-10.8,·,·,·,4.3,·,·
CC(C)C[C@@H]1COc2cccc(NCCO)c2S(=O)(=O)N1,11.8,·,·,·,7.3,·,·
O=C(COC(=O)CNC(=O)c1ccc(Cl)cc1Cl)NC1CCCCC1,-0.5,-2.9,2.8,-3.7,27.4*,-2.8,1.4
Nn1cnnc1N/N=C\c1ccc(-c2ccccc2[N+](=O)[O-])o1,-5.8,-1.8,-7.9,13.5,27.5*,-3.0,4.4
CCCCNS(=O)(=O)c1cc(-c2nn(C)c(=O)c3ccccc23)ccc1C,-5.0,-2.2,50.4,-6.6,-5.0,-0.6,·
CC1(C(=O)NCc2cccs2)CCN1C(=O)Cc1cccc2ccccc12 (configuration not stated),-5.2,·,·,·,11.4,·,·
O=[N+]([O-])c1ccc(C=NNC(=S)Nc2ccc(F)cc2)cc1,5.7,·,·,·,10.0,·,·
CCOC(=O)C(C)(C)N(Cc1cccc(C)c1)S(=O)(=O)c1cccc([N+](=O)[O-])c1,-11.1,0.0,1.6,-13.0,34.7*,-0.7,0.5
C[C@@H]1CN([C@H](C)CO)C(=O)CCCn2nncc2CO[C@H]1CN(C)Cc1cccc(C(F)(F)F)c1,-0.5,·,·,·,-8.1,·,·
COc1cccc(C(=O)Cn2c(Br)nc3c2c(=O)n(C)c(=O)n3C)c1,0.0,-1.8,3.9,-0.8,27.8*,-0.2,5.2
COc1cccc(NC2=C(NCCO)C(=O)c3ccccc3C2=O)c1,0.4,-2.6,8.5,5.0,2.1,-2.5,·
Cc1cccc(Nc2nc(-c3ccc4c(c3)OCCO4)cs2)c1,17.3,-3.3,73.1*,-21.5,25.8*,-2.7,2.3
Cc1cc2c(nc1C)CCCN2Cc1ccccc1C(F)(F)F,-11.1,·,·,·,-3.2,·,·
COc1nnc(-c2ccc(N3CCOCC3)c(NC(=O)c3ccccc3)c2)c2ccccc12,0.7,-2.0,10.8,26.4,40.6*,-3.8,2.5
CCCc1cc(C(=O)OC)c(NC(=O)CCCC(=O)O)s1,-2.2,-5.9,-17.4,4.5,-9.8,-4.9,·
CCc1n[nH]c(=S)n1/N=C/c1cccc2ccccc12,0.3,-5.6,-125.0,14.4,-0.4,3.6,·
O=C(Cc1ccc(NC(=O)C2CCN(C(=O)CCc3ccccc3)CC2)cc1)Nc1cccc(C(=O)N2CCCC2)c1,5.0,·,·,·,-6.7,·,·
C=CCN1C[C@@H](COCc2ccccc2)OCCS1(=O)=O,10.0,·,·,·,3.4,·,·
CC1=CCC(C(=O)O)(C(=O)N/N=C/c2cccs2)C(c2ccc(F)cc2)C1 (configuration not stated),-12.4,0.4,16.2,-0.4,-5.8,3.8,·
O=C(N[C@@H](Cc1cccnc1)C(=O)N1CCC[C@H]1C(=O)NCCc1ccccc1Cl)C1CCCC1,0.2,·,·,·,0.6,·,·
CSCCC(NC(=O)OCc1ccccc1)C(=O)NCc1cccnc1 (configuration not stated),3.9,-1.9,-18.7,-6.5,24.6*,-0.9,2.7
CSc1ccc(/C=N/NC(=O)c2ccc3nc[nH]c3c2)cc1,11.8,·,·,·,27.6*,·,4.1
O=C(O)c1ccccc1NC(c1ccccc1)c1ccc2cccnc2c1O (configuration not stated),1.1,·,·,·,0.0,·,·
CCOC(=O)CNC(=O)c1c(C)nn(C)c1Cl,6.2,-1.6,57.1,-4.7,24.6*,1.8,3.2
Cc1cccc(C)c1NC(=O)C(c1ccccc1OC(F)(F)F)N1CCC(c2ccccc2)CC1 (configuration not stated),0.3,·,·,·,11.1,·,·
SMILES,ASAP1 inh,IMP-1 inhibitor,PHOSPHO1 block,Calb FLC,ARFGAP1 inh,VIM-2 inh,ARFGAP1 inh conf
COc1ccc(C(O)c2nc(-c3ccccc3C)cs2)cc1 (configuration not stated),7.2,·,·,·,-2.2,·,·
CCOc1cc(/C=N/n2c(C)nnc2C)ccc1O,5.4,-1.9,-1.2,4.8,28.4*,-0.4,6.8
CCOC(=O)Cc1csc(NC(=O)CSc2ncnc3c2cnn3-c2ccccc2Cl)n1,-0.2,-2.8,11.2,1.8,35.1*,-0.7,0.7
CCn1c(CSc2nc3ccccc3s2)nnc1SCC(=O)c1ccc(O)c(O)c1,-8.2,-2.6,85.5*,104.7*,31.5*,0.6,-0.9
COc1ccc(C(=O)C[C@@H]2OC3CCCCC3N2S(=O)(=O)c2ccc(C)cc2)cc1OC (some centres not stated),6.4,·,·,·,-6.3,·,·
O=C(COC(=O)C12CC3CC(CC(C3)C1)C2)N1CCN(S(=O)(=O)c2ccccc2)CC1,-10.0,0.5,-86.3,-24.1,28.8*,1.0,3.4
Cc1sc2ncnc(SCC(=O)Nc3cccc(S(N)(=O)=O)c3)c2c1C,-1.3,·,·,·,27.4*,·,1.7
Cc1nc(CSc2ccc(Cl)cc2)cc(N2CC(C)OC(C)C2)n1 (configuration not stated),-9.9,-3.7,23.8,-64.4,24.6*,0.5,4.6
O=C(NCC1CCN(C(=O)C(=O)c2cccs2)CC1)c1ccncc1,7.4,·,·,·,2.8,·,·
C/C(N)=C(/C#N)C(=O)CSc1nncn1-c1ccccc1,0.3,-3.8,68.1*,-0.7,28.0*,-2.7,0.3
COc1ccc(-n2cc(CN(C)C(C)c3ccncn3)c(-c3cccc(F)c3)n2)cc1 (configuration not stated),6.9,-1.2,23.9,-10.6,27.3*,-1.6,4.4
COc1ccccc1NC(=O)Cc1csc(NC(=S)Nc2ccc(C)cc2)n1,11.8,-4.5,9.7,-4.7,27.5*,-3.2,9.0
C(=C\c1ccccc1)/CN1CCN(C(c2nnnn2Cc2ccccc2)C2CC2)CC1 (configuration not stated),2.1,·,·,·,-3.6,·,·
O=C1C(=O)N(Cc2ccccc2)C(=O)N1CCN1C(=O)c2ccccc2C1=O,6.3,-1.8,16.8,-3.9,0.4,-1.4,·
Cc1ccc2nc(SCC(=O)Nc3cccc(Cl)c3)nc(=O)n2c1,16.9,·,·,12.8,31.4*,·,50.4*
O=C(Nc1ccc2nn(-c3ccccc3)nc2c1)c1ccc2c(c1)OCO2,17.4,-4.3,10.5,-3.8,25.5*,0.1,28.0*
COc1cc(C23CCCN(CCC(C(C)(C)C)C2)C32OCCO2)cc(OC)c1OC (configuration not stated),-3.0,·,·,·,4.1,·,·
FC(F)(F)c1ccc(Cl)c(CN2CCN(c3ncc(Cc4ccccc4)cn3)CC2)c1,-3.5,·,·,·,-1.5,·,·
Cc1cc(C(=O)O)ccc1N/C=C1\CCCC(C)C1=O (configuration not stated),-5.5,-1.4,-6.0,-9.4,1.0,-3.1,·
Cn1c(N)c(C(=O)CSc2nnc(C3CC3)n2Cc2ccccc2)c(=O)n(C)c1=O,-15.2,·,·,·,7.9,·,·
O=C(NCc1ccco1)c1ccc(NC(=O)C2COc3ccccc3O2)cc1 (configuration not stated),10.1,-1.8,-10.5,38.1,28.8*,-5.9,6.4
CN1CCCC1CCNc1ccc2sc3ccccc3c(=O)c2c1 (configuration not stated),3.4,·,·,-14.5,13.8,·,·
Oc1ccc(-n2cccc2/C=N/n2cnnc2)cc1,11.1,0.1,32.8,1.4,-7.0,2.8,·
O=C(N/N=C/c1ccc(Cl)cc1)C(=O)N1CCCCCC1,2.7,-3.5,1.2,-18.3,24.9*,-2.3,-6.0
